Values joined by “and” are separate entries in the source; they are usually repeats but may differ in a detail not shown here. Identical values can stand only once.
System: HEK-293T
Assay: Multiplex assay against HEK293T
Assay type: toxicity, cell-based
Details: human
Summary of the method: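 At seeding, live cells were stained with Hoechst33342, BioTracker Green Microtubule Cytoskeleton Dye, MitoTracker Red and Annexin V Alexa Fluor 680. After compound addition they were imaged on a CQ1 microscope at 37°C and 5% CO2, and CellPathfinder machine-learning gating sorted them into Hoechst high-intensity objects or normal cells, with normal cells further split into healthy, pyknosed or fragmented nuclei and pyknosed cells into mitotic or apoptotic. Tubulin, mitochondrial-mass and membrane-permeability phenotypes are given as per cents of cells with healthy nuclei.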

[1] = 12 h, 1 µM, compound concentration 1 uM
[2] = 12 h, 10 µM, compound concentration 10 uM
[3] = 24 h, 1 µM, compound concentration 1 uM
[4] = 24 h, 10 µM, compound concentration 10 uM
[5] = 48 h, 1 µM, compound concentration 1 uM
[6] = 48 h, 10 µM, compound concentration 10 uM

SMILES: CN(C)Cc1cccc(NC(=C2C(=O)Nc3cc(C(N)=O)ccc32)c2ccccc2)c1
- Population Apoptotic (%) [1]: 11.04% and 8.47%
- Population Fragmented Nuclei (%) [1]: 2.49% and 2.04%
- Population Hoechst High Intensity Objects (%) [1]: 0.28% and 0%
- Population Membrane Permeable-Phenotype (%) [1]: 0.51% and 7.69%
- Population Mitochondria Different-Phenotype (%) [1]: 22.73% and 15.38%
- Population Mitotic Cells (%) [1]: 88.96% and 91.53%
- Population Normal (%) [1]: 99.72% and 100%
- Population Pyknosed Nuclei (%) [1]: 42.66% and 80.27%
- Total Cell Count [1]: 362 and 147
- Population Apoptotic (%) [2]: 15.53% and 28.8%
- Population Fragmented Nuclei (%) [2]: 3.04% and 4.44%
- Population Healthy Nuclei (%) [2]: 56.2% and 26.11%
- Population Hoechst High Intensity Objects (%) [2]: 0.25% and 0%
- Population Membrane Permeable-Phenotype (%) [2]: 0.45% and 2.13%
- Population Mitochondria Different-Phenotype (%) [2]: 20.72% and 17.02%
- Population Mitotic Cells (%) [2]: 84.47% and 71.2%
- Population Normal (%) [2]: 99.75% and 100%
- Population Pyknosed Nuclei (%) [2]: 40.76% and 69.44%
- Population Tubulin-Different-Phenotype (%) [2]: 14.86% and 40.43%
- Total Cell Count [2]: 396 and 180
- Population Apoptotic (%) [3]: 13.33% and 15.56%
- Population Fragmented Nuclei (%) [3]: 0.9% and 4.61%
- Population Healthy Nuclei (%) [3]: 77.6% and 36.18%
- Population Hoechst High Intensity Objects (%) [3]: 0.18% and 0.65%
- Population Membrane Permeable-Phenotype (%) [3]: 1.39% and 1.82%
- Population Mitochondria Different-Phenotype (%) [3]: 9.47% and 14.55%
- Population Mitotic Cells (%) [3]: 86.67% and 84.44%
- Population Normal (%) [3]: 99.82% and 99.35%
- Population Pyknosed Nuclei (%) [3]: 21.51% and 59.21%
- Population Tubulin-Different-Phenotype (%) [3]: 13.16% and 7.27%
- Population Apoptotic (%) [4]: 26.06% and 39.09%
- Population Fragmented Nuclei (%) [4]: 1.76% and 3.57%
- Population Healthy Nuclei (%) [4]: 66.02% and 40.31%
- Population Hoechst High Intensity Objects (%) [4]: 0.19% and 0%
- Population Membrane Permeable-Phenotype (%) [4]: 0.89% and 0%
- Population Mitochondria Different-Phenotype (%) [4]: 22.78% and 25.32%
- Population Mitotic Cells (%) [4]: 73.94% and 60.91%
- Population Normal (%) [4]: 99.81% and 100%
- Population Pyknosed Nuclei (%) [4]: 32.23% and 56.12%
- Population Tubulin-Different-Phenotype (%) [4]: 32.25% and 18.99%
- Total Cell Count [4]: 513 and 196
- Population Apoptotic (%) [5]: 10.07% and 19.05%
- Population Fragmented Nuclei (%) [5]: 1.84% and 0.58%
- Population Healthy Nuclei (%) [5]: 85.36% and 62.57%
- Population Hoechst High Intensity Objects (%) [5]: 0%
- Population Membrane Permeable-Phenotype (%) [5]: 5.39% and 0.93%
- Population Mitochondria Different-Phenotype (%) [5]: 17.15% and 29.91%
- Population Mitotic Cells (%) [5]: 89.93% and 80.95%
- Population Normal (%) [5]: 100%
- Population Pyknosed Nuclei (%) [5]: 12.8% and 36.84%
- Population Apoptotic (%) [6]: 19.7% and 35.71%
- Population Fragmented Nuclei (%) [6]: 2.75% and 2.37%
- Population Healthy Nuclei (%) [6]: 80.73% and 58.89%
- Population Hoechst High Intensity Objects (%) [6]: 0.12% and 0.39%
- Population Membrane Permeable-Phenotype (%) [6]: 4.19% and 2.01%
- Population Mitochondria Different-Phenotype (%) [6]: 43.1% and 38.26%
- Population Mitotic Cells (%) [6]: 80.3% and 64.29%
- Population Normal (%) [6]: 99.88% and 99.61%
- Population Pyknosed Nuclei (%) [6]: 16.52% and 38.74%
